These results are taken from ChEMBL document CHEMBL4325846, “An investigation on 4-thiazolidinone derivatives as dual inhibitors of aldose reductase and protein tyrosine phosphatase 1B, in the search for potential agents for the treatment of type 2 diabetes mellitus and its complications” (Bioorg Med Chem Lett, 2018).

The term IC50 denotes the concentration that inhibits the measured activity by half. For orientation: Ki means a measure of affinity in units of concentration, obtained from inhibition or displacement. As a reminder, the inhibition is the percentage by which the read-out fell short of the control.

In assay [1] the target is T1, Tyrosine-protein phosphatase non-receptor type 1 (Homo sapiens, UniProt P18031).
T1 sequence (P18031 whole entry): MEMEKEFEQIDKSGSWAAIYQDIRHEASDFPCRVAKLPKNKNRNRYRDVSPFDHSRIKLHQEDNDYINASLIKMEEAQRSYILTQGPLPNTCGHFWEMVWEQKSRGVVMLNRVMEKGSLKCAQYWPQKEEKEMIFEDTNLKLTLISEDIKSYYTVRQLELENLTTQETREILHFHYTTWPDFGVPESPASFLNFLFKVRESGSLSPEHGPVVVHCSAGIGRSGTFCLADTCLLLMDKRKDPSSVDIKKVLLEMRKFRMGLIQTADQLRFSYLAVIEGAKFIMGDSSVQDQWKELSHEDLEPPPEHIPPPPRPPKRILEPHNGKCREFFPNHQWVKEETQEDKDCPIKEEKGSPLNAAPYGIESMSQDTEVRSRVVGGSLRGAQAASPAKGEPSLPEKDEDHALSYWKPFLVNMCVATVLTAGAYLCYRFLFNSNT
The assay can be described thus: Inhibition of human full-length GST-fused PTP1B expressed in bacterial expression system using pNPP as substrate. The procedure, abridged:
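Human recombinant PTP1B activity measured with p-nitrophenyl phosphate as substrate and sodium metavanadate as reference inhibitor. IC50 values are reported as mean ± S.E.M.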

Assay [2] addresses T2, Aldo-keto reductase family 1 member B1 (Homo sapiens, UniProt P15121). The assay can be described thus: Inhibition of human recombinant aldose reductase expressed in Escherichia coli BL21 (DE3) pLysS assessed as reduction in NADPH oxidation using L-idose as substrate.
Assay [3] concerns the target T2, Aldo-keto reductase family 1 member B1. The assay can be described thus: Uncompetitive inhibition of human recombinant aldose reductase expressed in Escherichia coli BL21(DE3)pLysS assessed as dissociation constant of enzyme-inhibitor complex using L-idose as substrate by Morrison's plot analysis. The procedure, abridged: (§1)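 Purified human AR (7 mU) activity was measured across inhibitor concentrations at L-idose 2.1, 3.1, 4.1, 8.3 and 16.6 mM. Data were fitted to the Morrison equation to give Ki app at each substrate level. Ki app versus substrate was then fitted by nonlinear regression to a general tight-binding inhibition model.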

Assay [4] addresses T3, Tyrosine-protein phosphatase non-receptor type 1 (Homo sapiens) (UniProt P18031).
T3 sequence (whole entry): T1 sequence (P18031 whole entry)
As to the kind of experiment: Reversible inhibition of human full-length GST-fused PTP1B expressed in bacterial expression system using pNPP as substrate after 60 mins. The procedure, abridged: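 PTP1B was preincubated with a saturating inhibitor concentration for 60 min at 37°C. The mixture was then diluted in assay buffer and residual pNPP-hydrolysing activity was measured.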

For assay [5], the target named is T1, Tyrosine-protein phosphatase non-receptor type 1. The assay can be described thus: Non-competitive inhibition of human full-length GST-fused PTP1B expressed in bacterial expression system assessed as dissociation constant of enzyme-inhibitor complex using pNPP as substrate by Michaelis-Menten plot analysis. The method, boiled down:
(§2)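 Human recombinant PTP1B with pNPP, rates measured over varied substrate levels at inhibitor 0–30 µM (steps of 10 µM, or 0/3/6/9 µM). Double-reciprocal plots were drawn, and secondary plots of Km/Vmax versus inhibitor concentration were used. Data are mean ± S.E.M. (n = 3).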

Assay [6] deals with T2, Aldo-keto reductase family 1 member B1. The assay can be described thus: Reversible inhibition of human recombinant aldose reductase expressed in Escherichia coli BL21(DE3)pLysS assessed as enzyme activity recovery at 0.25 to 2 uM using L-idose as substrate relative to control. Further details: scale not given: the % may be the effect or the level left.
Assay [7] concerns the target T1, Tyrosine-protein phosphatase non-receptor type 1. As to the kind of experiment: Non-competitive inhibition of human full-length GST-fused PTP1B expressed in bacterial expression system assessed as dissociation constant of enzyme-inhibitor-substrate complex using pNPP as substrate by Michaelis-Menten plot analysis. The procedure, abridged: as §2
For assay [8], the target named is T2, Aldo-keto reductase family 1 member B1. As to the kind of experiment: Uncompetitive inhibition of human recombinant aldose reductase expressed in Escherichia coli BL21(DE3)pLysS assessed as dissociation constant of enzyme-inhibitor-substrate complex using L-idose as substrate by Morrison's plot analysis. The procedure, abridged: as §1
The target of assay [9] is T3, Tyrosine-protein phosphatase non-receptor type 1 (Homo sapiens). The assay can be described thus: Inhibition of human full-length GST-fused PTP1B expressed in bacterial expression system at 300 uM using pNPP as substrate relative to control.
Assay [10] addresses T1, Tyrosine-protein phosphatase non-receptor type 1. As to the kind of experiment: Mixed non-competitive inhibition of human full-length GST-fused PTP1B expressed in bacterial expression system assessed as assessed as dissociation constant of enzyme-inhibitor complex using pNPP as substrate by double reciprocal plot analysis. The procedure, abridged:
(§3)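 Human recombinant PTP1B with pNPP. Rates were measured over varied substrate levels at inhibitor 0, 2, 4 and 6 µM. […] Data are mean ± S.E.M. (n = 3).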

Assay [11] shares this target. As to the kind of experiment: Mixed non-competitive inhibition of human full-length GST-fused PTP1B expressed in bacterial expression system assessed as assessed as dissociation constant of enzyme-inhibitor-substrate complex using pNPP as substrate by double reciprocal plot analysis. The method, boiled down:
as §3

The source made the active and inactive calls. The calls are words filed in the database; no cut-off is given here. A value given as a limit tells only on which side of the number the result lay.

`O=C(O)CN1C(=O)/C(=C/C=C/c2ccccc2)SC1=S`: the IC50 was found to be 171 µM in assay [1] and 0.125 µM in [2].
Take `O=C(O)CN1C(=O)S/C(=C\c2cccc(OCCc3ccccc3)c2)C1=O`: the Ki in [3] was above 0.5 µM; in assay [5], 13.1 µM; in assay [7], 13.1 µM; in assay [8] it was 0.016 µM. In addition, the inhibition result in assay [4] was “Active”. The IC50 amounted to 12.4 µM in [1] and 0.276 µM in assay [2]. In assay [6], the Activity amounted to 70%.
With `COc1cc(/C=C2\SC(=S)N(CC(=O)O)C2=O)ccc1OCC(N)=O`, the IC50 was 378 µM in [1] and 0.228 µM in [2].
Turning to `COc1cccc(/C=C2\SC(=S)N(CC(=O)O)C2=O)c1`, in assay [2], the IC50 worked out at 0.078 µM.
For `O=C(O)CN1C(=O)S/C(=C\c2ccc(OCCc3ccccc3)cc2)C1=O`, the IC50 in assay [1] came out at 63.8 µM; in [2], 0.364 µM.
The matching figures for `NC(=O)COc1cccc(/C=C2\SC(=S)N(CC(=O)O)C2=O)c1`: 716 µM and 0.064 µM.
The matching figures for `COc1cc(/C=C2\SC(=S)N(CC(=O)O)C2=O)ccc1OCc1ccccc1`: 54.1 µM and 0.04 µM.
On to `NC(=O)COc1ccc(/C=C2\SC(=S)N(CC(=O)O)C2=O)cc1`, for which, in assay [9], the inhibition stood at 10%. Besides, the IC50 in assay [2] was 0.194 µM.
As to `O=C(O)CN1C(=O)/C(=C/c2cccc(Oc3ccccc3)c2)SC1=S`, the IC50 in assay [1] came out at 86.8 µM; in [2], 0.025 µM.
Consider `O=C(O)CN1C(=O)/C(=C/c2ccc(OCc3ccccc3)cc2)SC1=S`, for which the values for the concentration for half-maximal inhibition (IC50) in [1] and in assay [2] were 56 µM and 0.052 µM, respectively.
The corresponding values for `O=C(O)CN1C(=O)/C(=C/c2ccc(OCCc3ccccc3)cc2)SC1=S` are 49.4 µM and 0.104 µM.
Regarding `COc1cc(/C=C2\S/C(=N\c3ccccc3)N(CC(=O)O)C2=O)ccc1OCc1ccccc1`, the Ki is 7.6 µM in assay [10] and 40.6 µM in assay [11]. In addition, the IC50 in [1] turned out to be 10.6 µM; in [2] it was 1.41 µM.
With `COc1ccc(/C=C2\SC(=S)N(CC(=O)O)C2=O)cc1OCC(N)=O`, the figures for the IC50 in assay [1] and in assay [2] were 679 µM and 0.139 µM, respectively.
`O=C(O)CN1C(=O)/C(=C/c2cccc(OCCc3ccccc3)c2)SC1=S`: the Ki in assay [3] was above 0.3 µM; in [5], 12 µM; in assay [7], 12 µM; in [8], 0.0062 µM. The inhibition result in assay [4] is “Active”. Besides, the IC50 in assay [1] amounted to 32.5 µM; in assay [2], 0.056 µM. Further, in assay [6], the Activity was 70%.
With `O=C(O)CN1C(=O)/C(=C/c2cccc(OCc3ccccc3)c2)SC1=S`, the results for the IC50 in assay [1] and in assay [2] were 43.1 µM and 0.053 µM, respectively.
The corresponding values for `O=C(O)CN1C(=O)/C(=C/c2ccc(Oc3ccccc3)cc2)SC1=S` are 63.9 µM and 0.06 µM.
With `COc1cc(/C=C2\SC(=O)N(CC(=O)O)C2=O)ccc1OCc1ccccc1`, the IC50 in assay [1] stood at 151 µM; in assay [2], 0.323 µM.
